In this test the test system is PPC-1 cells, TRAIL potentiation, ATPlite luminescence, 24 h. Nature of the test: synergy with TRAIL in cancer cell cytotoxicity – PPC-1 cells, ATPlite luminescence, confirmation (AID 1624). Particulars: stronger effect = higher value. An outline of the steps: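 Test system: PPC-1 cells; Schedule: 4 h compound plus 24 h TRAIL, 37 °C; Doses: compound at 1.25 to 5 µM final concentration; Detection: ATPlite luminescence measuring cellular ATP; Probe or stimulus: TRAIL stimulus.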
On the technique in general: In ATP-based viability assays light output follows the ATP content of the culture.

The mark [1] stands for this setting: compound alone cytotoxicity, at 5 µM.
Where [2] appears, read: compound plus TRAIL, at 1.25 µM.

The structures appear in SMILES notation.

For the compound `CCSc1nc(-c2ccccc2)nc(C(Cl)Cl)n1`, the cytotoxicity with TRAIL was 96% (at 5 µM); 43% under setting [2]; 61% (compound plus TRAIL, at 2.5 µM). The cytotoxicity without TRAIL is, setting by setting: under setting [1], 41%; (compound alone, at 1.25 µM) 18%; (compound alone, at 2.5 µM) 26%.

With `CSc1nc(-c2ccc(C)cc2)nc(C(Cl)Cl)n1`, the cytotoxicity with TRAIL was 100% (at 5 µM); 94% under setting [2]; 100% (compound plus TRAIL, at 2.5 µM). In addition, the cytotoxicity without TRAIL turned out to be 45% under setting [1]; 49% (compound alone, at 1.25 µM); 48% (compound alone, at 2.5 µM).

Consider `CSc1nc(-c2ccccc2)nc(C(Cl)Cl)n1`, for which the cytotoxicity with TRAIL reads like this: (at 5 µM) 100%; under setting [2], 83%; (compound plus TRAIL, at 2.5 µM) 96%. Moreover, the cytotoxicity without TRAIL reads like this: under setting [1], 56%; (compound alone, at 1.25 µM) 52%; (compound alone, at 2.5 µM) 56%.

For the origin of these results see PubChem BioAssay AID1624 (Sanford-Burnham Center for Chemical Genomics, 2009).
